Measured values taken from paper PMC7936662 (Thrombosis research, 2020).
Read-outs that look alike come from different tables or passages of the source.

Key:
[1] = system: thrombin-mediated platelet activation; assay: In vitro platelet activation in whole blood; type: cell-based; conditions: read-out: EC50 inhibition of platelet activation, Rat blood—Thrombin; 20% whole blood; mean ± SD
male SD rats [2] = conditions: rat, cited from earlier work
male SD rats [3] = assay: Platelet status in AV shunt model; type: in vivo; conditions: rat, vehicle approximately 20%
[4] = system: TF-mediated platelet activation; assay: In vitro platelet activation in whole blood; type: cell-based, human; conditions: mean ± SD
[5] = system: thrombin-mediated platelet activation; assay: In vitro platelet activation in whole blood; type: cell-based; conditions: read-out: EC50 inhibition of platelet activation, Mouse blood—Thrombin; 20% whole blood; mean ± SD
male CD-1 mice [6] = assay: Mouse iron-chloride-induced arterial thrombosis model; type: in vivo
male SD rats [7] = conditions: rat, cited from earlier work; remark: listed apart in the source
male SD rats [8] = assay: Inferior vena cava; type: in vivo; conditions: rat
thrombin generation = assay: Thrombin generation assay; type: biochemical; conditions: 70% human platelet-poor plasma, mean ± SD; for Cmax: read-out: Tmax EC2x (concentration of inhibitor required to double the time at which Cmax occurs)
[9] = system: thrombin-mediated platelet activation; assay: In vitro platelet activation in whole blood; type: cell-based, human; conditions: mean ± SD
male CD-1 mice [10] = assay: Thrombin-induced thromboembolism mouse model; type: in vivo; conditions: 4.5 mg/kg IV, 30 min observation, human α-thrombin 1.75 U/g
Method in brief: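 Mice anaesthetised with 1:1 ketamine:xylazine. Test compound given by tail-vein injection; 30 s later human α-thrombin in PBS (1.75 U/g body weight) or PBS alone injected slowly. Mortality observed for 30 min; animals alive at 30 min scored as survivors and euthanised by cervical dislocation. Results expressed as percent survival; n = 12 per treatment group.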

male SD rats [11] = assay: Arteriovenous shunt; type: in vivo; conditions: rat, 3 mg/kg infusion

Q: With [H]/N=C(/N)c1ccc(NCc2nc3cc(C(=O)N(CCC(=O)O)c4ccccn4)ccc3n2C)cc1 [Dabigatran, dabigatran] as the molecule, how does the EC50 [1] read?
A: The EC50 was 27 ± 10 nM.

Q: What about the “ED50, value published by the manufacturer” value (male SD rats [2]; IV) of the same molecule?
A: Its value is 0.033 mg/kg.

Q: What about the “activated platelets (average over time points)” value (male SD rats [3]; 0.1 mg/kg IV) of the same molecule?
A: The value was less than 10%.

Q: What about the EC50 ([4]; read-out: EC50 inhibition of platelet activation, Human blood (76%)—TF, 76% whole blood) of the same molecule?
A: Its EC50 is 29 ± 3 nM.

Q: What about the EC50 ([4]; read-out: EC50 inhibition of platelet activation, Human blood—TF, 20% whole blood) of the same molecule?
A: The EC50 was 23 ± 6 nM.

Q: What about the EC50 [5] of the same molecule?
A: The EC50 was 21 ± 10 nM.

Q: And the occlusion time (male CD-1 mice [6]; 0.2 mg/kg)?
A: Its occlusion time is greater than 30 min.

Q: What about the “EC50 in AV shunt model, literature” value (male SD rats [7]) of the same molecule?
A: Its value is ~ 0.04 mg/kg.

Q: What about the ED50 thrombus formation (male SD rats [8]; IV administration) of the same molecule?
A: The ED50 thrombus formation was 0.01 mg/kg.

Q: What about the EC50 (thrombin generation; read-out: Cmax EC50) of the same molecule?
A: Its EC50 is 450 ± 450 nM.

Q: And the EC50 (thrombin generation; read-out: ETP EC50)?
A: The EC50 was 310 ± 240 nM.

Q: What about the Cmax (thrombin generation) of the same molecule?
A: The Cmax was 240 ± 240 nM.

Q: What about the EC50 ([9]; read-out: EC50 inhibition of platelet activation, Human blood (76%)—Thrombin, 76% whole blood) of the same molecule?
A: Its EC50 is 14 ± 1 nM.

Q: What about the EC50 ([9]; read-out: EC50 inhibition of platelet activation, Human blood—Thrombin, 20% whole blood) of the same molecule?
A: Its EC50 is 35 ± 10 nM.

Q: For O=C(NC[C@H]1CN(c2ccc(N3CCOCC3=O)cc2)C(=O)O1)c1ccc(Cl)s1 [Rivaroxaban, rivaroxaban], which “EC50 in AV shunt model, literature value” (male SD rats [7]) is on record?
A: Its value is 0.3 mg/kg.

Q: What about the EC50 (thrombin generation; read-out: Cmax EC50) of the same molecule?
A: The EC50 was 100 ± 100 nM.

Q: And the EC50 (thrombin generation; read-out: ETP EC50)?
A: The EC50 was 310 ± 140 nM.

Q: And the Cmax (thrombin generation)?
A: The Cmax was 100 ± 30 nM.

Q: For CC1CNc2c(cccc2S(=O)(=O)N[C@@H](CCCNC(=N)N)C(=O)N2CC[C@@H](C)C[C@@H]2C(=O)O)C1 (some centres unmarked) [Argatroban, argatroban], which “activated platelets (average over time points)” value (male SD rats [3]; 2 mg/kg IV) is on record?
A: Its value is less than 10%.

Q: What about the occlusion time (male CD-1 mice [6]; 4 mg/kg) of the same molecule?
A: The occlusion time was greater than 30 min.

Q: What about the “treated mice in which mortality was prevented” value (male CD-1 mice [10]) of the same molecule?
A: Its value is 91%.

Q: What about the EC50 (thrombin generation; read-out: Cmax EC50) of the same molecule?
A: Its EC50 is 350 ± 140 nM.

Q: What about the EC50 (thrombin generation; read-out: ETP EC50) of the same molecule?
A: The EC50 was 360 ± 162 nM.

Q: And the Cmax (thrombin generation)?
A: The Cmax was 454 ± 240 nM.

Q: For COc1ccc(-n2nc(C(N)=O)c3c2C(=O)N(c2ccc(N4CCCCC4=O)cc2)CC3)cc1 [Apixaban, apixaban], which “inhibition of thrombus formation” value (male SD rats [11]) is on record?
A: Its value is “about 90%”.

Q: And the “inhibition of thrombus formation, literature” value (male SD rats [2]; ref 47 (Shumacher et al. 2010))?
A: Its value is “about 60%”.

Q: What about the occlusion time (male CD-1 mice [6]; 6 mg/kg infusion) of the same molecule?
A: Its occlusion time is greater than 30 min.

Q: And the “inhibition of thrombus formation, literature value” (male SD rats [7]; 3 mg/kg/infusion)?
A: The value was ~ 80%.

Q: What about the “inhibition of thrombus formation” value (male SD rats [8]; 3 mg/kg/infusion) of the same molecule?
A: Its value is 90%.

Q: And the EC50 (thrombin generation; read-out: Cmax EC50)?
A: Its EC50 is 100 ± 100 nM.

Q: And the EC50 (thrombin generation; read-out: ETP EC50)?
A: Its EC50 is 470 ± 10 nM.

Q: And the Cmax (thrombin generation)?
A: The Cmax was 70 ± 40 nM.
